The test system of series [1] is Trypanosoma brucei brucei. Put plainly: Antitrypanosomal activity against AT1 knock out Trypanosoma brucei brucei assessed as cell viability after 48 hrs by alamar blue assay. The class given is functional, organism-based. An outline of the steps:
(§1)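 Alamar blue viability assay run in parallel on T. b. brucei s427 wild type trypomastigotes, the TbAT1-KO strain (no functional P2 transporter) and the B48 strain (derived from TbAT1-KO, nonfunctional HAPT). EC50 values are the mean of three experiments ± SEM. Resistance factor is the EC50 against each resistant strain relative to wild type.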

Series [2] has as its system Trypanosoma brucei brucei. The experiment in a line: Antitrypanosomal activity against Trypanosoma brucei brucei B48 with nonfunctional high affinity pentamidine transporter assessed as cell viability after 48 hrs by alamar blue assay. The conditions noted are these: B48, 48 h. In kind it is functional, organism-based. A digest of the protocol: as §1
Series [3] concerns Trypanosoma brucei brucei. Put plainly: Antitrypanosomal activity against wild type Trypanosoma brucei brucei s427 trypomastigotes assessed as cell viability after 48 hrs by alamar blue assay. The conditions noted are these: s427, 48 h. The class given is functional, organism-based. An outline of the steps:
as §1

A short description of series [4]: Cytotoxicity against HEK293 cells after 16 hrs by alamar blue assay. In kind it is cell-based. The settings on record: human.
The nature of series [5]: Selectivity index, ratio of CC50 for HEK293 cells to EC50 for wild type Trypanosoma brucei brucei s427 trypomastigotes. In kind it is toxicity, cell-based. The settings on record: human; read-out: Ratio CC50/EC50. A digest of the protocol:
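Selectivity index = CC50 for HEK cells divided by EC50 against T. b. brucei s427 wild type.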

In series [6] the test system is Trypanosoma brucei brucei. The experiment in a line: Resistance factor, ratio of EC50 for Trypanosoma brucei brucei B48 to EC50 for wild type Trypanosoma brucei brucei s427 trypomastigotes. In kind it is functional. A digest of the protocol:
(§2)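 AlamarBlue-based viability assay run in parallel on wild-type T. b. brucei s427 trypomastigotes and two resistant strains. TbAT1-KO lacks a functional P2 transporter and is diminazene-resistant. B48 is derived from TbAT1-KO and also lacks a functional high-affinity pentamidine transporter (HAPT). EC50 values are means of three experiments ± SEM. Each resistant-strain EC50 is divided by the wild-type EC50.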

For series [7], the system named is Trypanosoma brucei brucei. The experiment in a line: Resistance factor, ratio of EC50 for AT1 knock out Trypanosoma brucei brucei to EC50 for wild type Trypanosoma brucei brucei s427 trypomastigotes. In kind it is functional. An outline of the steps:
as §2

Bounds are passed on as bounds.

As for `CC[N+](CC)(CC)Cc1ccc(Oc2ccc(C[N+](CC)(CC)CC)cc2)cc1`, the EC50 in series [1], in series [2] and in series [3] was more than 100 µM each time.

Turning to `CCCC[N+](CCCC)(CCCC)Cc1ccc(Oc2ccc(C[N+](CCCC)(CCCC)CCCC)cc2)cc1.[Br-].[Br-]`, the CC50 at 16 h in series [4] was more than 300 µM. In addition, in series [5], the selectivity ratio was more than 100. The figures for the “Ratio EC50” value in series [6] and in series [7] were 1.1 and 1.4, respectively. Moreover, the concentration giving a half-maximal response (EC50) is 3.98 µM in series [1], 3 µM in series [2] and 2.8 µM in series [3].

The compound `CCCCCC[N+](CCCCCC)(CCCCCC)Cc1ccc(Oc2ccc(C[N+](CCCCCC)(CCCCCC)CCCCCC)cc2)cc1.[Br-].[Br-]` displayed a CC50 at 16 h in series [4] of 21.8 µM. Moreover, in series [5], the selectivity ratio turned out to be 213. Further, the “Ratio EC50” value was found to be 0.6 in series [6] and 0.8 in series [7]. The EC50 was 0.08 µM in series [1], 0.065 µM in series [2] and 0.102 µM in series [3].

For the compound `[Br-].[Br-].c1cc[n+](Cc2ccc(Oc3ccc(C[n+]4ccccc4)cc3)cc2)cc1`, the “Ratio EC50” value in series [6] came to 0.8. The EC50 in series [1] was more than 100 µM; in series [2], 72 µM; in series [3], 85 µM.

Compound `[Br-].[Br-].c1ccc2c(c1)ccc[n+]2Cc1ccc(Oc2ccc(C[n+]3cccc4ccccc43)cc2)cc1` came in with a CC50 at 16 h in series [4] of more than 300 µM. Further, the selectivity ratio in series [5] was more than 27. In addition, the “Ratio EC50” value in series [6] and in series [7] was 0.9 throughout. Further, the EC50 in series [1] worked out at 10.2 µM; in series [2], 9.7 µM; in series [3] it was 11 µM.

`CC[N+](CC)(CC)Cc1ccc(C(=O)c2ccc(C[N+](CC)(CC)CC)cc2)cc1`: the EC50 in series [1], in series [2] and in series [3] was more than 100 µM in each case.

Compound `CCCC[N+](CCCC)(CCCC)Cc1ccc(C(=O)c2ccc(C[N+](CCCC)(CCCC)CCCC)cc2)cc1.[Br-].[Br-]` gave a 50% cytotoxic concentration (CC50) at 16 h in series [4] of more than 300 µM. Also, the selectivity ratio in series [5] is more than 26. The figures for the “Ratio EC50” value in series [6] and in series [7] were 1.2 and 1.4, respectively. Besides, the values for the EC50 in series [1], in series [2] and in series [3] were 16.7 µM, 14.1 µM and 11.5 µM, respectively.

For the compound `O=C(c1ccc(C[n+]2ccccc2)cc1)c1ccc(C[n+]2ccccc2)cc1`, the EC50 in series [1], in series [2] and in series [3] was more than 100 µM throughout.

Take `O=C(c1ccc(C[n+]2cccc3ccccc32)cc1)c1ccc(C[n+]2cccc3ccccc32)cc1.[Br-].[Br-]`: in series [4], the CC50 at 16 h was more than 300 µM. For the same compound, the selectivity ratio in series [5] is more than 6. Also, the “Ratio EC50” value worked out at 0.7 in series [6] and 0.8 in series [7]. Moreover, the EC50 in series [1] stood at 35.2 µM; in series [2], 30.9 µM; in series [3] it was 45.4 µM.

In series [4], `CCCC[N+](CCCC)(CCCC)Cc1ccc(C(=O)c2ccccc2)cc1.[Br-]` registered a CC50 at 16 h of more than 300 µM. Also, in series [5], the selectivity ratio is more than 65. Besides, the “Ratio EC50” value in series [6] turned out to be 1; in series [7] it was 0.9. Further, the EC50 was 4.1 µM in series [1], 4.5 µM in series [2] and 4.6 µM in series [3].

On to `CCCCCC[N+](CCCCCC)(CCCCCC)Cc1ccc(C(=O)c2ccccc2)cc1.[Br-]`, for which, in series [4], the CC50 at 16 h was 15.4 µM. Moreover, the selectivity ratio in series [5] worked out at 668. Also, the “Ratio EC50” value in series [6] came to 0.6; in series [7], 0.8. In addition, the EC50 was found to be 0.018 µM in series [1], 0.014 µM in series [2] and 0.023 µM in series [3].

Consider `O=C(c1ccccc1)c1ccc(C[n+]2ccccc2)cc1`, for which the concentration for a half-maximal effect (EC50) in series [1], in series [2] and in series [3] was more than 100 µM each time.

Consider `O=C(c1ccccc1)c1ccc(C[n+]2cccc3ccccc32)cc1`, for which the values for the EC50 in series [1], in series [2] and in series [3] were 68.5 µM, 81.5 µM and more than 100 µM, respectively.

With `Cl.O=C(c1ccccc1)c1ccc(CN(Cc2ccccc2)Cc2ccccc2)cc1`, the CC50 at 16 h in series [4] was more than 300 µM. In addition, in series [5], the selectivity ratio was more than 27. Also, the results for the “Ratio EC50” value in series [6] and in series [7] were 0.7 and 0.9, respectively. For the same compound, the EC50 was 10 µM in series [1], 8.3 µM in series [2] and 11 µM in series [3].

`N=C(N)c1ccc(/N=N/Nc2ccc(C(=N)N)cc2)cc1` [DIMINAZENE]: the “Ratio EC50” value in series [6] is 3.1; in series [7], 2.3. The EC50 amounted to 0.738 µM in series [1] and 0.323 µM in series [3].

On to `N=C(N)c1ccc(OCCCCCOc2ccc(C(=N)N)cc2)cc1` [PENTAMIDINE], for which the “Ratio EC50” value came out at 32.9 in series [6] and 0.6 in series [7]. Moreover, the EC50 in series [1] came out at 0.006 µM; in series [2] it was 0.329 µM; in series [3] it was 0.01 µM.

The values are drawn from ChEMBL document CHEMBL3421621, “SAR Studies of Diphenyl Cationic Trypanocides: Superior Activity of Phosphonium over Ammonium Salts” (ACS Med Chem Lett, 2015).
